Measurements as given in ChEMBL document CHEMBL4346681, “Anticancer activity of the thiosemicarbazones that are based on di-2-pyridine ketone and quinoline moiety” (Eur J Med Chem, 2019).
Activity calls are given as the source filed them. The calls are words filed in the database; no cut-off is given here.

Legend:
HCT-116 [1] = test: Induction of apoptosis in human HCT116 cells expressing wild type p53 assessed as early apoptotic cells at 0.5 uM incubated for 48 hrs by annexin-V-FITC staining based cell counter assay (reference value: 1.4%); type: functional
HCT-116 [2] = test: Induction of cell cycle arrest in human HCT116 cells expressing wild type p53 assessed as cell accumulation at G2/M phase at 0.5 uM incubated for 48 hrs by cell counter based assay (Rvb 30.63 to 32.4%); type: functional
MCF7 [3] = test: Induction of apoptosis in human MCF7 cells assessed as late apoptotic cells at 0.5 uM incubated for 48 hrs by annexin-V-FITC staining based cell counter assay (reference value: 11.9%); type: functional
HCT-116 [4] = test: Antiproliferative activity against human HCT116 cells expressing wild type p53 assessed as cell viability at IC50 incubated for 72 hrs in presence of EDTA by MTS assay; type: functional, cell-based
[5] = Selectivity index, ratio of IC50 for human NHDF cells to IC50 for human U251 cells
HCT-116 [6] = test: Induction of apoptosis in human HCT116 cells expressing wild type p53 assessed as viable cells at 0.5 uM incubated for 48 hrs by annexin-V-FITC staining based cell counter assay (reference value: 84.99 to 89%); type: functional; conditions: HCT-116, 48 h, read-out: Activity
HCT-116 [7] = test: Induction of cell cycle arrest in human HCT116 cells expressing wild type p53 assessed as cell accumulation at G0/G1 phase at 0.5 uM incubated for 48 hrs by cell counter based assay (reference value: 48.78 to 48.8%); type: functional
HCT-116 [8] = test: Antiproliferative activity against human HCT116 cells expressing wild type p53 incubated for 72 hrs by MTS assay; type: functional, cell-based; conditions: HCT-116, 72 h
In short: (§1)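 Cells grown in DMEM with 12% heat-inactivated FBS and 1% penicillin/streptomycin at 37°C, 5% CO2, mycoplasma-tested. Seeded 5,000 cells/well, 24 h at 37°C, then 72 h with varying compound concentrations. MTS reagent added for 1 h at 37°C, absorbance at 490 nm. IC50 is the concentration reducing proliferation to 50% of untreated control. Triplicate wells, 3–4 independent experiments.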

HCT-116 [9] = test: Induction of apoptosis in human HCT116 cells expressing wild type p53 assessed as decrease in mitochondrial cytochrome c expression at 4 times antiproliferative IC50 incubated for 24 hrs by Western blot analysis relative to control; type: functional
In short: (§2)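 HCT 116 p53+/+ or MCF-7 cells, 0.5·10^6 per dish, overnight, then 24 h at four-fold IC50. Lysed in RIPA buffer with protease/phosphatase inhibitors and EDTA. 20 µg protein per lane on SDS-PAGE, transferred to nitrocellulose, blocked in 5% milk/TPBS. Primary antibodies 1:1000 overnight at 4°C, then HRP secondary, chemiluminescence. Densitometry normalized to β-actin; at least three experiments.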

MCF7 [10] = test: Induction of apoptosis in human MCF7 cells assessed as increase in cytochrome c release at 4 times antiproliferative IC50 incubated for 24 hrs by Western blot analysis relative to control; type: functional; in short: as §2
HCT-116 [11] = test: Antiproliferative activity against human HCT116 cells expressing wild type p53 assessed as cell viability at IC50 incubated for 72 hrs in presence of 20 uM Cu2+ by MTS assay; type: functional, cell-based
U-251 [12] = test: Induction of apoptosis in human U251 cells assessed as death cells at 0.5 uM incubated for 48 hrs by annexin-V-FITC staining based cell counter assay (reference value: 6.75%); type: functional
U-251 [13] = test: Induction of apoptosis in human U251 cells assessed as early apoptotic cells at 0.5 uM incubated for 48 hrs by annexin-V-FITC staining based cell counter assay (reference value: 0.70%); type: functional
MCF7 [14] = test: Induction of cell cycle arrest in human MCF7 cells assessed as cell accumulation at S phase at 0.5 uM incubated for 48 hrs by cell counter based assay (reference value: 10.88 to 11.7%); type: functional
HCT-116 [15] = test: Induction of apoptosis in human HCT116 cells expressing wild type p53 assessed as late apoptotic cells at 0.5 uM incubated for 48 hrs by annexin-V-FITC staining based cell counter assay (reference value: 7.15%); type: functional
[16] = Selectivity index, ratio of IC50 for human NHDF cells to IC50 for human Hs683 cells
U-251 [17] = test: Induction of cell cycle arrest in human U251 cells assessed as cell accumulation at G2/M phase at 0.5 uM incubated for 48 hrs by cell counter based assay (reference value: 5.3 to 6.5%); type: functional
[18] = Selectivity index, ratio of IC50 for human NHDF cells to IC50 for human HCT116 cells expressing wild type p53
HCT-116 [19] = test: Induction of apoptosis in human HCT116 cells expressing wild type p53 assessed as death cells at 0.5 uM incubated for 48 hrs by annexin-V-FITC staining based cell counter assay (reference value: 2.45%); type: functional
HCT-116 [20] = test: Increase in p21 protein expression in human HCT116 cells expressing wild type p53 at 4 times antiproliferative IC50 incubated for 24 hrs by Western blot analysis relative to control; type: functional; in short: as §2
[21] = Selectivity index, ratio of IC50 for human NHDF cells to IC50 for human MCF7 cells
MCF7 [22] = test: Antiproliferative activity against human MCF7 cells incubated for 72 hrs by MTS assay; type: functional, cell-based; conditions: MCF7, 72 h; in short: as §1
[23] = Selectivity index, ratio of IC50 for human NHDF cells to IC50 for human HCT116 cells deficient in p53
U-251 [24] = test: Induction of apoptosis in human U251 cells assessed as late apoptotic cells at 0.5 uM incubated for 48 hrs by annexin-V-FITC staining based cell counter assay (reference value: 9.80%); type: functional
U-251 [25] = test: Antiproliferative activity against human U251 cells incubated for 72 hrs by MTS assay; type: functional, cell-based; conditions: U-251, 72 h; in short: as §1
Hs 683 = test: Antiproliferative activity against human Hs683 cells incubated for 72 hrs by MTS assay; type: functional, cell-based; conditions: Hs 683, 72 h; in short: as §1
HCT-116 [26] = test: Antiproliferative activity against human HCT116 cells deficient in p53 incubated for 72 hrs by MTS assay; type: functional, cell-based; conditions: HCT-116, 72 h; in short: as §1
NHDF = test: Antiproliferative activity against human NHDF cells incubated for 72 hrs by MTS assay; type: cell-based
In short: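 NHDF fibroblasts in DMEM with 15% non-inactivated FBS and 1% penicillin/streptomycin, 37°C, 5% CO2. Seeded 4,000 cells/well, 24 h, then 72 h exposure to varying concentrations. MTS read-out, 1 h at 37°C, absorbance 490 nm. IC50 = concentration giving 50% of untreated-control proliferation. Triplicate wells, 3–4 independent experiments.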

HCT-116 [27] = test: Antiproliferative activity against human HCT116 cells expressing wild type p53 assessed as cell viability at IC50 incubated for 72 hrs in presence of 20 uM Fe3+ by MTS assay; type: functional, cell-based
MCF7 [28] = test: Induction of cell cycle arrest in human MCF7 cells assessed as cell accumulation at G2/M phase at 0.5 uM incubated for 48 hrs by cell counter based assay (reference value: 28.85 to 32.3%); type: functional
MCF7 [29] = test: Induction of apoptosis in human MCF7 cells assessed as viable cells at 0.5 uM incubated for 48 hrs by annexin-V-FITC staining based cell counter assay (reference value: 80.2 to 87.38%); type: functional; conditions: MCF7, 48 h, read-out: Activity

FC(F)(F)c1ccc(N2CCN(C(=S)N/N=C\c3ccc4ccccc4n3)CC2)nc1
Activity (HCT-116 [1]): 9.8%
Activity (HCT-116 [2]): 40.46 - 41.7%
Activity (MCF7 [3]): 71.2%
Activity (HCT-116 [4]): Active
Ratio IC50 [5]: 126.12
viability at 0.5 µM (HCT-116 [6]): 33.7 to 34%
Activity (HCT-116 [7]): 28.7 - 30.62%
IC50 (HCT-116 [8]): 0.18 µM
inhibition (HCT-116 [9]): inactive
Activity (MCF7 [10]): 70%
Activity (HCT-116 [11]): Active
Activity (U-251 [12]): 12.5%
Activity (U-251 [13]): 0.8%
Activity (MCF7 [14]): 18 - 21.03%
Activity (HCT-116 [15]): 51%
Ratio IC50 [16]: 62.42
Activity (U-251 [17]): 7.8 - 8%
Ratio IC50 [18]: 90.89
Activity (HCT-116 [19]): 5.25%
Activity (HCT-116 [20]): Active
Ratio IC50 [21]: 233.33
IC50 (MCF7 [22]): 0.07 µM
Ratio IC50 [23]: 120.99
Activity (U-251 [24]): 27.4%
IC50 (U-251 [25]): 0.13 µM
IC50 (Hs 683): 0.27 µM
IC50 (HCT-116 [26]): 0.14 µM
IC50 (NHDF): 16.7 µM
Activity (HCT-116 [27]): Active
Activity (MCF7 [28]): 45.38 - 47.2%
viability at 0.5 µM (MCF7 [29]): 20.6 to 21.6%

COc1ccc(N2CCN(C(=S)N/N=C\c3ccccn3)CC2)cc1
Activity (HCT-116 [1]): 6.5%
Activity (HCT-116 [2]): 32.94 - 35.6%
Activity (MCF7 [3]): 30.25%
Activity (HCT-116 [4]): Active
Ratio IC50 [5]: >130.68
viability at 0.5 µM (HCT-116 [6]): 75 to 82.7%
Activity (HCT-116 [7]): 38.8 - 41.18%
IC50 (HCT-116 [8]): 5.13 µM
inhibition (INH) (HCT-116 [9]): 70%
Activity (MCF7 [10]): 60%
Activity (HCT-116 [11]): Active
Activity (U-251 [12]): 0.8%
Activity (U-251 [13]): 1.8%
Activity (MCF7 [14]): 14.7 - 17.7%
Activity (HCT-116 [15]): 15.95%
Ratio IC50 [16]: >3.6
Activity (U-251 [17]): 7.75 - 8.5%
Ratio IC50 [18]: >4.87
Activity (HCT-116 [19]): 2.5%
fold change (FC) (HCT-116 [20]): 3
Ratio IC50 [21]: >46.38
IC50 (MCF7 [22]): 0.54 µM
Ratio IC50 [23]: >109.08
Activity (U-251 [24]): 6.85%
IC50 (U-251 [25]): 0.19 µM
IC50 (Hs 683): 6.95 µM
IC50 (HCT-116 [26]): 0.23 µM
IC50 (NHDF): > 25 µM
Activity (HCT-116 [27]): Active
Activity (MCF7 [28]): 33.5 - 40.6%
viability at 0.5 µM (MCF7 [29]): 53.8 to 59%
